Experimental findings from ChEMBL document CHEMBL1142421, “Synthesis and inhibitory activity of oligosaccharide thiazolines as a class of mechanism-based inhibitors for endo-beta-N-acetylglucosaminidases” (Bioorg Med Chem, 2008) are described below.

The test system of assay [1] is Flavobacterium sp. Description: Inhibition of Flavobacterium sp. endo-beta-N-acetylglucosaminidase at 100 uM after 5 mins by HPAEC-PED method. In outline: (§1)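 Endo-Fsp assay uses Man5GlcNAc2Asn as substrate in 50 mM phosphate buffer pH 6.5. Limited enzyme is incubated with or without thiazoline at 30°C for 5 min, then heated at 100°C for 3 min to stop. Hydrolytic product quantified by HPAEC-PED.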

The target of assay [2] is T1, Endo-beta-N-acetylglucosaminidase (Arthrobacter protophormiae, UniProt Q9ZB22).
T1 sequence (Q9ZB22 whole entry): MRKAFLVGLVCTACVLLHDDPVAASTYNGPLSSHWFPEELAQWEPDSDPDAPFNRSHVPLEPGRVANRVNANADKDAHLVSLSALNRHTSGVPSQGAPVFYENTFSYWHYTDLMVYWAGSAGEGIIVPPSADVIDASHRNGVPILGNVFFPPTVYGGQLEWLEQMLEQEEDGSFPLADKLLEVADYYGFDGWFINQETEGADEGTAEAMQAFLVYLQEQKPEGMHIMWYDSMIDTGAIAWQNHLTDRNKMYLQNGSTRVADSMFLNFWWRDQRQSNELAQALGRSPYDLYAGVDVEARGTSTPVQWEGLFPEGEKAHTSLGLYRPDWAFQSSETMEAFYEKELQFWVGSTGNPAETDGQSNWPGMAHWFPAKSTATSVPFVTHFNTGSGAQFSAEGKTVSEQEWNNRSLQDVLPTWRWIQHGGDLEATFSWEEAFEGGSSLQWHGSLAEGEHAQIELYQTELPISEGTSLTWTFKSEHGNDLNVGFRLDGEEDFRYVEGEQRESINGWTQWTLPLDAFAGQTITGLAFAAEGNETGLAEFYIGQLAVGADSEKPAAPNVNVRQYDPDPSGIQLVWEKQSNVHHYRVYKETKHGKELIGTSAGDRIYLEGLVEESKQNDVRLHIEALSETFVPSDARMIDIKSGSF
As to the kind of experiment: Inhibition of Arthrobacter protophormiae endo-beta-N-acetylglucosaminidase after 5 mins by HPAEC-PED method. Details: species or system Glutamicibacter protophormiae. The procedure, abridged: (§2)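 Man9GlcNAc2Asn (500 μM) as substrate in 50 mM phosphate buffer pH 6.5. Limited enzyme is incubated with or without serial dilutions of thiazoline at 30°C for 5 min. Reaction stopped by heating at 100°C for 3 min. Man9GlcNAc hydrolysis product quantified by HPAEC-PED.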

The nature of assay [3]: Inhibition of Mucor hiemalis endo-beta-N-acetylglucosaminidase after 5 mins by HPAEC-PED method. In outline:
as §2

In assay [4] the target is T2, Endo-beta-N-acetylglucosaminidase (Arthrobacter protophormiae) (UniProt Q9ZB22).
T2 sequence (whole entry): T1 sequence (Q9ZB22 whole entry)
As to the kind of experiment: Inhibition of Arthrobacter protophormiae endo-beta-N-acetylglucosaminidase upto 500 uM after 5 mins by HPAEC-PED method. The conditions noted are these: Glutamicibacter protophormiae. In outline: as §2

Another assay concerns Mucor hiemalis. As to the kind of experiment: Inhibition of Mucor hiemalis endo-beta-N-acetylglucosaminidase upto 500 uM after 5 mins by HPAEC-PED method. The procedure, abridged:
as §2

Assay [5] concerns the target T3, Cytosolic endo-beta-N-acetylglucosaminidase (Homo sapiens, UniProt Q8NFI3).
T3 sequence (Q8NFI3 whole entry): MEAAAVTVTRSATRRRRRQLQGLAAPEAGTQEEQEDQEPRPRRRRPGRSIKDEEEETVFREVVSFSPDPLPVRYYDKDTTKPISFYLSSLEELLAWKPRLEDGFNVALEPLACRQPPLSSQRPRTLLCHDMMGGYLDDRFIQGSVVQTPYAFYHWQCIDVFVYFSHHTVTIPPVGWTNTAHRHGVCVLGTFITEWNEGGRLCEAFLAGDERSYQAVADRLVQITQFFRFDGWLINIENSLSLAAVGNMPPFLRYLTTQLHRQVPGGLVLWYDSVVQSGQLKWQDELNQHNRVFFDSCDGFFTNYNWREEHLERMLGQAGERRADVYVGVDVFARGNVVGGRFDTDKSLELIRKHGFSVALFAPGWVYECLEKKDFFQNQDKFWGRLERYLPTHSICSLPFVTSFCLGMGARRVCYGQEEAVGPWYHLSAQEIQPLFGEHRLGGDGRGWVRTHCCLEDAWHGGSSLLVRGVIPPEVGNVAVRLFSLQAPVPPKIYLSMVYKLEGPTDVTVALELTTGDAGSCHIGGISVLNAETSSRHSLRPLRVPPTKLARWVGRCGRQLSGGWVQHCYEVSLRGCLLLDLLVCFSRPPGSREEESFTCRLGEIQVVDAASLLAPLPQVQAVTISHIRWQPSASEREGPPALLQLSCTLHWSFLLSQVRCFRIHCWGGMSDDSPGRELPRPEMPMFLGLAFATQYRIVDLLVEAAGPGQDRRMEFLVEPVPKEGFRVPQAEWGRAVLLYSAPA
Description: Inhibition of human endo-beta-N-acetylglucosaminidase expressed in Hek293 cells after 3 mins. The format is cell-based. In outline: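 Enzyme source: HEK293 cells transfected with pcDNA-hENGase, extracted 48 h later in Hepes-KOH pH 7.0 with protease inhibitors. The 100,000 × g soluble fraction was assayed in 40 mM Mes-NaOH pH 6.1 with 1 μM Man9GlcNAc2-PA and inhibitor from 10 mM to 0.1 μM, 3 min at 37°C. Reaction stopped by boiling; product quantified by C18 HPLC.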

Assay [6] has as its system Flavobacterium sp. As to the kind of experiment: Inhibition of Flavobacterium sp. endo-beta-N-acetylglucosaminidase at 1uM after 5 mins by HPAEC-PED method. In outline:
as §1

What is called IC50 is the concentration needed to halve the response being measured. A low value points to greater potency in that assay. One may read the inhibition as the percentage by which the read-out fell short of the control. A lower inhibition goes with a weak effect.

Active and inactive are the calls of the source. The calls are words filed in the database; no cut-off is given here.

As to `CC1=N[C@@H]2[C@@H](O)[C@H](O[C@@H]3O[C@H](CO[C@H]4O[C@H](CO)[C@@H](O)[C@H](O)[C@@H]4O)[C@@H](O)[C@H](O[C@@H]4O[C@H](CO)[C@@H](O)[C@H](O)[C@@H]4O)[C@@H]3O)[C@@H](CO)O[C@H]2S1`, the result with Flavobacterium sp. [1] was inactive. Besides, the results for the IC50 in assay [2] and in assay [3] were 13 µM and 64 µM, respectively.

For the compound `CC1=N[C@@H]2[C@@H](O)[C@H](O)[C@@H](CO)O[C@H]2S1`, the result (in assay [4]; in the assay on Mucor hiemalis) was inactive.

On to `CC1=N[C@@H]2[C@@H](O)[C@H](O[C@@H]3O[C@H](CO)[C@@H](O)[C@H](O)[C@@H]3O)[C@@H](CO)O[C@H]2S1`, for which the result with Flavobacterium sp. [1] was inactive. Further, the values for the IC50 in assay [2] and in assay [3] were 38 µM and 80 µM, respectively.

In the case of `CC1=N[C@@H]2[C@@H](O)[C@H](O[C@@H]3O[C@H](CO[C@H]4O[C@H](CO[C@H]5O[C@H](CO[C@H]6O[C@H](CO)[C@@H](O)[C@H](O)[C@@H]6O)[C@@H](O)[C@H](O)[C@@H]5O)[C@@H](O)[C@H](O[C@@H]5O[C@H](CO)[C@@H](O)[C@H](O[C@@H]6O[C@H](CO)[C@@H](O)[C@H](O)[C@@H]6O)[C@@H]5O)[C@@H]4O)[C@@H](O)[C@H](O[C@@H]4O[C@H](CO)[C@@H](O)[C@H](O)[C@@H]4O[C@@H]4O[C@H](CO)[C@@H](O)[C@H](O)[C@@H]4O[C@@H]4O[C@H](CO)[C@@H](O)[C@H](O)[C@@H]4O)[C@@H]3O)[C@@H](CO)O[C@H]2S1`, the IC50 came out at 0.22 µM in assay [2], 0.42 µM in assay [5] and 6 µM in assay [3]. In addition, in the assay with Flavobacterium sp. [6], the inhibition was found to be 75%.
